Measured values as given in ChEMBL document CHEMBL1926614, “Substituted thiazoles V. synthesis and antitumor activity of novel thiazolo[2,3-b]quinazoline and pyrido[4,3-d]thiazolo[3,2-a]pyrimidine analogues” (2012).

How the values were obtained:
Format in all cases: functional
[1] = Cytotoxicity against human colon cancer cells after 48 hrs by coulter counting; conditions: Cancer cell lines
How it was run: (§1)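 NCI 60-cell-line panel covering nine tumour subpanels, tested over a 5-log dose range. Compounds were dissolved in DMSO and diluted in phosphate-buffered saline to a final DMSO below 1%. Wells held 6 × 10⁴ cells/ml and were run in duplicate. Controls contained PBS and DMSO at matching dilutions. Incubation was at 37 °C in humidified 5% CO₂. GI₅₀, TGI and LC₅₀ were reported.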

[2] = Cytotoxicity against human leukemia cells after 48 hrs by coulter counting; conditions: Leukemia cell; how it was run: as §1
[3] = Cytotoxicity against human CNS cancer cells after 48 hrs by coulter counting; conditions: Cancer cell lines; how it was run: as §1
NSCLC = experiment: Cytotoxicity against human NSCLC cells after 48 hrs by coulter counting; how it was run: as §1
[4] = Cytotoxicity against human prostate cancer cells after 48 hrs by coulter counting; conditions: Cancer cell lines; how it was run: as §1
[5] = Cytotoxicity against human ovarian cancer cells after 48 hrs by coulter counting; conditions: Cancer cell lines; how it was run: as §1
[6] = Cytotoxicity against human melanoma cells after 48 hrs by coulter counting; conditions: Melanoma cell; how it was run: as §1
[7] = Cytotoxicity against human breast cancer cells after 48 hrs by coulter counting; conditions: Cancer cell lines; how it was run: as §1
[8] = Cytotoxicity against human renal cancer cells after 48 hrs by coulter counting; conditions: Cancer cell lines; how it was run: as §1
CCRF-CEM = experiment: Growth inhibition of human CCRF-CEM cells at 10 uM after 48 hrs by coulter counting; conditions: read-out: GI
How it was run: (§2)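 Single-dose primary screen across the full NCI 60-cell-line panel. Stocks were made in DMSO and diluted in PBS to a final DMSO below 1%. Cultures at 6 × 10⁴ cells/ml were run in duplicate wells alongside PBS/DMSO vehicle controls at 37 °C in humidified 5% CO₂. Data were expressed as percent growth of treated cells.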

HCC 2998 = experiment: Growth inhibition of human HCC2998 cells at 10 uM after 48 hrs by coulter counting; conditions: HCC 2998, 48 h, read-out: GI; how it was run: as §2
NCI-H522 = experiment: Growth inhibition of human NCI-H522 cells at 10 uM after 48 hrs by coulter counting; conditions: NCI-H522, 48 h, read-out: GI; how it was run: as §2
SF-268 = experiment: Growth inhibition of human SF268 cells at 10 uM after 48 hrs by coulter counting; conditions: SF-268, 48 h, read-out: GI; how it was run: as §2
K562 = experiment: Growth inhibition of human K562 cells at 10 uM after 48 hrs by coulter counting; conditions: K562, 48 h, read-out: GI; how it was run: as §2
HCT-116 = experiment: Growth inhibition of human HCT116 cells at 10 uM after 48 hrs by coulter counting; conditions: HCT-116, 48 h, read-out: GI; how it was run: as §2
SNB-75 = experiment: Growth inhibition of human SNB75 cells at 10 uM after 48 hrs by coulter counting; conditions: SNB-75, 48 h, read-out: GI; how it was run: as §2
A498 = experiment: Growth inhibition of human A498 cells at 10 uM after 48 hrs by coulter counting; conditions: A498, 48 h, read-out: GI; how it was run: as §2
CAKI-1 = experiment: Growth inhibition of human Caki1 cells at 10 uM after 48 hrs by coulter counting; conditions: CAKI-1, 48 h, read-out: GI; how it was run: as §2
UACC-257 = experiment: Growth inhibition of human UACC257 cells at 10 uM after 48 hrs by coulter counting; conditions: UACC-257, 48 h, read-out: GI
How it was run: (§3)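 Single-dose screen in the NCI 60 human tumor cell line panel (nine subpanels). Compounds dissolved in DMSO and diluted in phosphate buffered saline, keeping final DMSO below 1%. Added in duplicate wells to cells at 6 × 10⁴ cells/ml. Controls held PBS and DMSO at matching dilutions. Incubated at 37 °C, humidified, 5% CO₂. Reported as percent growth of treated cells.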

LOX IMVI = experiment: Growth inhibition of human LOXIMVI cells at 10 uM after 48 hrs by coulter counting; conditions: read-out: GI; how it was run: as §2
HT-29 = experiment: Growth inhibition of human HT-29 cells at 10 uM after 48 hrs by coulter counting; conditions: HT-29, 48 h, read-out: GI; how it was run: as §2
U-251 = experiment: Growth inhibition of human U251 cells at 10 uM after 48 hrs by coulter counting; conditions: U-251, 48 h, read-out: GI; how it was run: as §3
MDA-MB-435 = experiment: Growth inhibition of human MDA-MB-435 cells at 10 uM after 48 hrs by coulter counting; conditions: MDA-MB-435, 48 h, read-out: GI; how it was run: as §2
SK-MEL-28 = experiment: Growth inhibition of human SK-MEL-28 cells at 10 uM after 48 hrs by coulter counting; conditions: SK-MEL-28, 48 h, read-out: GI; how it was run: as §2
SF-295 = experiment: Growth inhibition of human SF295 cells at 10 uM after 48 hrs by coulter counting; conditions: SF-295, 48 h, read-out: GI; how it was run: as §2
A549 = experiment: Growth inhibition of human A549 cells at 10 uM after 48 hrs by coulter counting; conditions: A549, 48 h, read-out: GI; how it was run: as §2
SK-MEL-5 = experiment: Growth inhibition of human SK-MEL-5 cells at 10 uM after 48 hrs by coulter counting; conditions: SK-MEL-5, 48 h, read-out: GI; how it was run: as §2
UO-31 = experiment: Growth inhibition of human UO31 cells at 10 uM after 48 hrs by coulter counting; conditions: UO-31, 48 h, read-out: GI; how it was run: as §3
NCI/ADR-RES = experiment: Growth inhibition of human NCI/ADR-RES cells at 10 uM after 48 hrs by coulter counting; conditions: read-out: GI; how it was run: as §2
T47D = experiment: Growth inhibition of human T47D cells at 10 uM after 48 hrs by coulter counting; conditions: read-out: GI; how it was run: as §3
UACC-62 = experiment: Growth inhibition of human UACC62 cells at 10 uM after 48 hrs by coulter counting; conditions: UACC-62, 48 h, read-out: GI; how it was run: as §3
IGROV-1 = experiment: Growth inhibition of human IGROV1 cells at 10 uM after 48 hrs by coulter counting; conditions: IGROV-1, 48 h, read-out: GI; how it was run: as §2
NCI-H226 = experiment: Growth inhibition of human NCI-H226 cells at 10 uM after 48 hrs by coulter counting; conditions: NCI-H226, 48 h, read-out: GI; how it was run: as §2
KM12 = experiment: Growth inhibition of human KM12 cells at 10 uM after 48 hrs by coulter counting; conditions: KM12, 48 h, read-out: GI; how it was run: as §2
MCF7 = experiment: Growth inhibition of human MCF7 cells at 10 uM after 48 hrs by coulter counting; conditions: MCF7, 48 h, read-out: GI; how it was run: as §2
EKVX = experiment: Growth inhibition of human EKVX cells at 10 uM after 48 hrs by coulter counting; conditions: read-out: GI; how it was run: as §2
HL-60(TB) = experiment: Growth inhibition of human HL-60(TB) cells at 10 uM after 48 hrs by coulter counting; conditions: HL-60, 48 h, read-out: GI
How it was run: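 Test compound was dissolved in DMSO and diluted in phosphate-buffered saline to a final DMSO level below 1%. Dilutions were plated in duplicate with cell culture at 6 × 10⁴ cells/ml. Vehicle controls held PBS and DMSO at matching dilutions. Incubation was at 37 °C, humidified, under 5% CO₂. Data were reported as percent growth of treated cells.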

DU-145 = experiment: Growth inhibition of human DU145 cells at 10 uM after 48 hrs by coulter counting; conditions: DU-145, 48 h, read-out: GI; how it was run: as §2
OVCAR-4 = experiment: Growth inhibition of human OVCAR4 cells at 10 uM after 48 hrs by coulter counting; conditions: OVCAR-4, 48 h, read-out: GI; how it was run: as §2
[9] = Growth inhibition of human NCI-322M cells at 10 uM after 48 hrs by coulter counting; conditions: read-out: GI; how it was run: as §2
RPMI-8226 = experiment: Growth inhibition of human RPMI8226 cells at 10 uM after 48 hrs by coulter counting; conditions: RPMI-8226, 48 h, read-out: GI; how it was run: as §2
SK-MEL-2 = experiment: Growth inhibition of human SK-MEL-2 cells at 10 uM after 48 hrs by coulter counting; conditions: SK-MEL-2, 48 h, read-out: GI; how it was run: as §2
MOLT-4 = experiment: Growth inhibition of human MOLT4 cells at 10 uM after 48 hrs by coulter counting; conditions: MOLT-4, 48 h, read-out: GI; how it was run: as §2
NCI-H23 = experiment: Growth inhibition of human NCI-H23 cells at 10 uM after 48 hrs by coulter counting; conditions: NCI-H23, 48 h, read-out: GI; how it was run: as §2
SNB-19 = experiment: Growth inhibition of human SNB19 cells at 10 uM after 48 hrs by coulter counting; conditions: SNB-19, 48 h, read-out: GI; how it was run: as §2
M14 = experiment: Growth inhibition of human M14 cells at 10 uM after 48 hrs by coulter counting; conditions: M14, 48 h, read-out: GI; how it was run: as §2
ACHN = experiment: Growth inhibition of human ACHN cells at 10 uM after 48 hrs by coulter counting; conditions: read-out: GI; how it was run: as §2
BT-549 = experiment: Growth inhibition of human BT549 cells at 10 uM after 48 hrs by coulter counting; conditions: BT-549, 48 h, read-out: GI; how it was run: as §2
[10] = read-out: LC50 (the source's name)

O=c1[nH]cc(F)c(=O)[nH]1 [FLUOROURACIL]
GI50 [1]: 8.4 µM
TGI [1]: > 100 µM
TGI [2]: > 100 µM
CC50 [2, 10]: > 100 µM
TGI [3]: > 100 µM
GI50 (NSCLC): > 100 µM
TGI (NSCLC): > 100 µM
CC50 (NSCLC; [10]): > 100 µM
GI50 [4]: 22.7 µM
TGI [4]: > 100 µM
GI50 [5]: 61.4 µM
TGI [5]: > 100 µM
CC50 [5, 10]: > 100 µM
GI50 [6]: 70.6 µM
TGI [6]: > 100 µM
CC50 [6, 10]: > 100 µM
GI50 [7]: 76.4 µM
TGI [7]: > 100 µM
CC50 [7, 10]: > 100 µM
GI50 [8]: 45.6 µM
TGI [8]: > 100 µM

COc1cc(/C=C2\CCCC3=C2N=C2SC=C(C)N2C3c2cc(OC)c(OC)c(OC)c2)cc(OC)c1OC (stereo not given)
inhibition of growth at 10 µM (CCRF-CEM): > 10%
inhibition of growth at 10 µM (HCC 2998): > 10%
inhibition of growth at 10 µM (NCI-H522): > 10%
inhibition of growth at 10 µM (SF-268): > 10%
inhibition of growth at 10 µM (K562): > 10%
inhibition of growth at 10 µM (HCT-116): > 10%
inhibition of growth at 10 µM (SNB-75): > 10%
inhibition of growth at 10 µM (A498): > 10%
inhibition of growth at 10 µM (CAKI-1): > 10%
inhibition of growth at 10 µM (UACC-257): > 10%
inhibition of growth at 10 µM (LOX IMVI): > 10%
inhibition of growth at 10 µM (HT-29): > 10%
inhibition of growth at 10 µM (U-251): > 10%
inhibition of growth at 10 µM (MDA-MB-435): > 10%
inhibition of growth at 10 µM (SK-MEL-28): > 10%
inhibition of growth at 10 µM (SF-295): > 10%
inhibition of growth at 10 µM (A549): > 10%
inhibition of growth at 10 µM (SK-MEL-5): > 10%
inhibition of growth at 10 µM (UO-31): 20%
inhibition of growth at 10 µM (NCI/ADR-RES): > 10%
inhibition of growth at 10 µM (T47D): > 10%
inhibition of growth at 10 µM (UACC-62): > 10%
inhibition of growth at 10 µM (IGROV-1): > 10%
inhibition of growth at 10 µM (NCI-H226): > 10%
inhibition of growth at 10 µM (KM12): > 10%
inhibition of growth at 10 µM (MCF7): > 10%
inhibition of growth at 10 µM (EKVX): > 10%
inhibition of growth at 10 µM (HL-60(TB)): > 10%
inhibition of growth at 10 µM (DU-145): > 10%
inhibition of growth at 10 µM (OVCAR-4): > 10%
inhibition of growth at 10 µM [9]: > 10%
inhibition of growth at 10 µM (RPMI-8226): > 10%
inhibition of growth at 10 µM (SK-MEL-2): > 10%
inhibition of growth at 10 µM (MOLT-4): > 10%
inhibition of growth at 10 µM (NCI-H23): > 10%
inhibition of growth at 10 µM (SNB-19): > 10%
inhibition of growth at 10 µM (M14): > 10%
inhibition of growth at 10 µM (ACHN): > 10%
inhibition of growth at 10 µM (BT-549): > 10%
